ChEMBL document CHEMBL4052798, “Design, synthesis and biological evaluation of indole derivatives as Vif inhibitors” (Bioorg Med Chem Lett, 2017)
Calls of active or inactive are those of the source. No cut-off for these calls is given here.

What was measured:
[1] = system: Human immunodeficiency virus 1; experiment: Inhibition of doxycycline-induced HIV1 Vif expressed in TREX-hVif-15 cells co-expressing EYFP-N1-tagged human A3G assessed as restoration of Vif-induced A3G degradation level at 20 uM after 48 hrs by Western blot analysis; type: cell-based
How it was run: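 TREX-hvif-15 cells were transfected with EYFP-N1-hA3G, and Vif was induced with 0.1 μg/mL Dox. Cells were treated with or without compound at 20 μM. A3G and Vif protein levels were detected by western blot, and A3G restoration was graded qualitatively, lowest to high.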

[2] = system: Human immunodeficiency virus 1; experiment: Inhibition of doxycycline-induced HIV1 Vif expressed in TREX-hVif-15 cells co-expressing EYFP-N1-tagged human A3G assessed as reduction in Vif-mediated A3G degradation by measuring fold change in mean fluorescence intensity at 50 uM by flow cytometric method; type: cell-based
How it was run: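 TREX-hvif-15 cells with Tet-On-regulated Vif were transfected with EYFP-N1-hA3G, and Vif was induced with 1 μg/mL Dox. Compounds were tested at 50 µM. A3G-EYFP mean fluorescence intensity was expressed as fold change and scored as: no or <1-fold; 1–2; 2–3; >3. Reference groups were A3G⁺/Vif⁻ and A3G⁺/Vif⁺.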

For Nc1ncccc1-c1ccc2[nH]ccc2c1, the inhibition [1] was “Active” and the fold change (FC) [2] was 1 to 2.

For O=Cc1ccccc1-c1ccc2[nH]ccc2c1, the inhibition [1] was “inactive” and the fold change (FC) [2] was 1 to 2.

O=Cc1cccc(-c2ccc3[nH]ccc3c2)n1 was tested, and the inhibition [1] was “Active” and the fold change (FC) [2] was 1 to 2.

O=C(O)c1ccc(-c2ccc3[nH]ccc3c2)cc1 was tested, and the inhibition [1] was “Active” and the fold change (FC) [2] was 2 to 3.

For O=Cc1ccc(-c2ccc3[nH]ccc3c2)cc1, the inhibition [1] was “inactive” and the fold change (FC) [2] was less than 1.

For NC(=O)c1cncc(-c2ccc3[nH]ccc3c2)c1, the inhibition [1] was “Active” and the fold change (FC) [2] was 1 to 2.

With NC(=O)c1ccnc(-c2ccc3[nH]ccc3c2)c1 the inhibition [1] was “inactive” and the fold change (FC) [2] was 2 to 3.

Nc1ccc(-c2ccc3[nH]ccc3c2)cn1 was tested, and the inhibition [1] was “Active” and the fold change (FC) [2] was 2 to 3.

COc1ccc(-c2ccc3[nH]ccc3c2)cn1 was tested, and the inhibition [1] was “Active” and the fold change (FC) [2] was 1 to 2.

In the case of c1ccc(-c2ccc3[nH]ccc3c2)nc1, the inhibition [1] was “inactive” and the fold change (FC) [2] was less than 1.

O=C(O)c1ccnc(-c2ccc3[nH]ccc3c2)c1 was tested, and the inhibition [1] was “Active” and the fold change (FC) [2] was 2 to 3.

NC(=O)c1ccc(-c2ccc3[nH]ccc3c2)nc1 was tested, and the inhibition [1] was “Active” and the fold change (FC) [2] was 2 to 3.

O=Cc1ccc(-c2ccc3[nH]ccc3c2)nc1 was tested, and the inhibition [1] was “inactive” and the fold change (FC) [2] was less than 1.

With O=C(O)Cc1ccc(-c2ccc3[nH]ccc3c2)cc1 the inhibition [1] was “inactive” and the fold change (FC) [2] was less than 1.

With Nc1cccc(-c2ccc3[nH]ccc3c2)n1 the inhibition [1] was “Active” and the fold change (FC) [2] was 1 to 2.

O=Cc1cccc(-c2ccc3[nH]ccc3c2)c1 was tested, and the inhibition [1] was “Active” and the fold change (FC) [2] was 1 to 2.

With O=C(O)c1ccc(-c2ccc3[nH]ccc3c2)nc1 the inhibition [1] was “Active” and the fold change (FC) [2] was greater than 3.

With Nc1cccnc1-c1ccc2[nH]ccc2c1 the inhibition [1] was “Active” and the fold change (FC) [2] was 2 to 3.

N#Cc1ccccc1-c1ccc2[nH]ccc2c1 was tested, and the inhibition [1] was “inactive” and the fold change (FC) [2] was less than 1.

For CS(=O)(=O)c1ccc(-c2ccc3[nH]ccc3c2)cc1, the inhibition [1] was “Active” and the fold change (FC) [2] was 2 to 3.
